The results in this text go back to publication PMC12243159 (RSC Medicinal Chemistry, 2025).

Structures are written as SMILES.

A word on the Ki: it is the equilibrium dissociation constant of an inhibitor or competing ligand from its target. Read a low Ki as a stronger hold on the target.

What all share (type): biochemical
One test concerns the target hCA I (Homo sapiens, UniProt P00915). Nature of the test: stopped-flow CO2 hydration assay, hCA I. The method in brief: (§1)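 Recombinant in-house enzyme, preincubated 15 min at room temperature with inhibitor. Inhibitor stock was 0.1 mM in water, diluted down to 0.01 nM. CO₂ (1.7–17 mM) hydration was followed by stopped-flow with 0.2 mM phenol red at 557 nm, in 20 mM HEPES pH 7.5 with 20 mM Na₂SO₄, over 10–100 s. Initial rates came from six traces and were corrected for the uncatalysed rate. Ki was obtained by non-linear least squares, mean of ≥3 measurements.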

In the next test the target is hCA II (Homo sapiens, UniProt P00918). Nature of the test: stopped-flow CO2 hydration assay, hCA II. The method in brief: as §1
The target in the next test is hCA IX (Homo sapiens, UniProt Q16790). Nature of the test: stopped-flow CO2 hydration assay, hCA IX. The note with it: for SI I/IX: ratio of KI hCA I to KI hCA IX; for SI II/IX: ratio of KI hCA II to KI hCA IX.
The next test has as its target hCA XII (Homo sapiens, UniProt O43570). Nature of the test: stopped-flow CO2 hydration assay, hCA XII. Conditions: for Ki: KI hCA XII; for SI I/XII: ratio of KI hCA I to KI hCA XII; for SI II/XII: ratio of KI hCA II to KI hCA XII.

Chain of hCA XII (O43570 25-354): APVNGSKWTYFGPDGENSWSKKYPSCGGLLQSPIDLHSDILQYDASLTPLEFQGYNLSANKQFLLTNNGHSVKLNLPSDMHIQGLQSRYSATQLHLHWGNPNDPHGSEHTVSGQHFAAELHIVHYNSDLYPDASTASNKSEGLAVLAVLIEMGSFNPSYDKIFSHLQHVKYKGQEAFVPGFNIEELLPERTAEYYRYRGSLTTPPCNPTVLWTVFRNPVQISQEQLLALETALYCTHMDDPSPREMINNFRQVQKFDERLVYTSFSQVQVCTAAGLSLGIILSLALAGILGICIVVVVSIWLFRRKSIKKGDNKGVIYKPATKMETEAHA
Chain of hCA I (P00915 whole entry): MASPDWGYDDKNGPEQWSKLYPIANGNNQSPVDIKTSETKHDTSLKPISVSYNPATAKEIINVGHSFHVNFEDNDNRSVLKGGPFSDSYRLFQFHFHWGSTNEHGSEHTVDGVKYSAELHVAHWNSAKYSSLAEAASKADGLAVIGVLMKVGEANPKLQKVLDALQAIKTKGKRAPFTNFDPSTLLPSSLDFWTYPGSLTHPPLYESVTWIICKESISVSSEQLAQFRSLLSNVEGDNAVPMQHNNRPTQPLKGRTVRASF

Regarding `COCCOc1cc2ncnc(Nc3cccc(-c4cn(CCOCCOCCOCCNC(=O)Nc5cccc(S(N)(=O)=O)c5)nn4)c3)c2cc1OCCOC` [compound 7a, 3-(3-(2-(2-(2-(2-(4-(3-((6,7-Bis(2-methoxyethoxy)quinazolin-4-yl)amino)phenyl)-1H-1,2,3-triazol-1-yl)ethoxy)ethoxy)ethoxy)ethyl)ureido)benzenesulfonamide], the Ki on hCA I is 46500 nM. Besides, at hCA II, the Ki is 723 nM. Further, on hCA IX, the Ki worked out at 285 nM, the “SI I/IX” value came to 164 and the “SI II/IX” value is 2.54. Further, at hCA XII (stopped-flow hydration assay), the affinity, expressed as Ki, was 58.9 nM. At hCA XII, the “SI I/XII” value was found to be 790 and the “SI II/XII” value came to 12.3.

Regarding `COCCOc1cc2ncnc(Nc3cccc(-c4cn(CCOCCOCCOCCOCCOCCC(=O)NCCOc5ccc6oc(=O)ccc6c5)nn4)c3)c2cc1OCCOC` [compound 11, 1-(4-(3-((6,7-Bis(2-methoxyethoxy)quinazoline-4-yl)amino)phenyl)-1H-1,2,3-triazol-1-yl)-N-(2-((2-oxo-2H-chromen-6-yl)oxy)ethyl)-3,6,9,12,15-pentaoxaoctadecan-18-amide], affinity on hCA I was put at a Ki of 70100 nM. The molecule also had an inhibition constant (Ki) at hCA II of 33700 nM. Moreover, on hCA IX, the inhibitory constant (Ki) stood at 4680 nM, the “SI I/IX” value amounted to 15.0 and the “SI II/IX” value is listed as 7.21. In addition, the “KI hCA XII” value at hCA XII (stopped-flow hydration assay) is “no activity”.

On to `COCCOc1cc2ncnc(Nc3cccc(-c4cn(CCOCCOCCOCCOCCOCCNC(=O)Nc5ccc(S(N)(=O)=O)cc5)nn4)c3)c2cc1OCCOC` [compound 12b, 4-(3-(17-(4-(3-((6,7-Bis(2-methoxyethoxy)quinazolin-4-yl)amino)phenyl)-1H-1,2,3-triazol-1-yl)-3,6,9,12,15-pentaoxaheptadecyl)ureido)benzenesulfonamide], for which the inhibition constant (Ki) on hCA I is 24800 nM; on hCA II, 90.8 nM; on hCA IX it was 5620 nM; on hCA XII (stopped-flow hydration assay) it was 75.3 nM. Further, the “SI I/IX” value at hCA IX is 4.41. Moreover, the “SI II/IX” value at hCA IX was determined as 0.02. Moreover, the “SI I/XII” value at hCA XII was 329. For the same molecule, on hCA XII, the “SI II/XII” value was found to be 1.21.

On hCA I, `COCCOc1cc2ncnc(Nc3cccc(-c4cn(CCOCCOCCOCCOCCOCCNC(=O)Nc5ccc6oc(=O)ccc6c5)nn4)c3)c2cc1OCCOC` [compound 13, 1-(17-(4-(3-((6,7-Bis(2-methoxyethoxy)quinazolin-4-yl)amino)phenyl)-1H-1,2,3-triazol-1-yl)-3,6,9,12,15-pentaoxaheptadecyl)-3-(2-oxo-2H-chromen-6-yl)urea] returned a Ki of 28300 nM. The affinity at hCA II, expressed as Ki, was 11400 nM. Besides, on hCA IX, the Ki was determined as 242 nM, the “SI I/IX” value is 117 and the “SI II/IX” value was determined as 46.9. This molecule came in with an inhibition constant Ki at hCA XII (stopped-flow hydration assay) of 8060 nM. Further, on hCA XII, the “SI I/XII” value is 3.51 and the “SI II/XII” value is reported as 1.41.

`COCCOc1cc2ncnc(Nc3cccc(-c4cn(CCOCCOCCOCCNC(=S)Nc5cccc(S(N)(=O)=O)c5)nn4)c3)c2cc1OCCOC` [compound 8a, 3-(3-(2-(2-(2-(2-(4-(3-((6,7-Bis(2-methoxyethoxy)quinazolin-4-yl)amino)phenyl)-1H-1,2,3-triazol-1-yl)ethoxy)ethoxy)ethoxy)ethyl)thioureido)benzenesulfonamide]: the inhibition constant (Ki) on hCA I is 45800 nM; at hCA II, 3170 nM; on hCA IX, 1920 nM; at hCA XII (stopped-flow hydration assay), 72 nM. The “SI I/IX” value on hCA IX is 23.8. Besides, the “SI II/IX” value on hCA IX stood at 1.65. For the same molecule, the “SI I/XII” value at hCA XII came out at 636. Moreover, the “SI II/XII” value on hCA XII is listed as 44.0.

On to `COCCOc1cc2ncnc(Nc3cccc(-c4cn(CCOCCOCCOCCNC(=S)NCc5ccc(S(N)(=O)=O)cc5)nn4)c3)c2cc1OCCOC` [compound 8c, 4-(15-(4-(3-((6,7-Bis(2-methoxyethoxy)quinazolin-4-yl)amino)phenyl)-1H-1,2,3-triazol-1-yl)-3-thioxo-7,10,13-trioxa-2,4-diazapentadecyl)benzenesulfonamide], for which, on hCA I, affinity was put at a Ki of 3280 nM. Moreover, the Ki on hCA II came to 1150 nM. At hCA IX, the inhibitory constant (Ki) came out at 26 nM, the “SI I/IX” value is 127 and the “SI II/IX” value came out at 44.57. At hCA XII (stopped-flow hydration assay), this molecule had an inhibition constant (Ki) of 69.7 nM. For the same molecule, at hCA XII, the “SI I/XII” value was determined as 47.0 and the “SI II/XII” value came out at 16.5.

`COCCOc1cc2ncnc(Nc3cccc(-c4cn(CCOCCOCCOCCOCCOCCNC(=S)NCCc5ccc(S(N)(=O)=O)cc5)nn4)c3)c2cc1OCCOC` [compound 14d, 4-(22-(4-(3-((6,7-Bis(2-methoxyethoxy)quinazolin-4-yl)amino)phenyl)-1H-1,2,3-triazol-1-yl)-4-thioxo-8,11,14,17,20-pentaoxa-3,5-diazadocosyl)benzenesulfonamide] had an inhibition constant Ki on hCA I of 957 nM. The affinity at hCA II, expressed as Ki, was 32700 nM. For the same molecule, on hCA IX, the affinity, expressed as Ki, was 1880 nM; the “SI I/IX” value came to 0.51; the “SI II/IX” value was 17.4. The molecule also yielded a Ki on hCA XII (stopped-flow hydration assay) of 95.2 nM. Besides, at hCA XII, the “SI I/XII” value is reported as 10.0 and the “SI II/XII” value is reported as 344.

Molecule `COCCOc1cc2ncnc(Nc3cccc(-c4cn(CCOCCOCCOCCOCCOCCNC(=S)Nc5ccc(S(N)(=O)=O)cc5)nn4)c3)c2cc1OCCOC` [compound 14b, 4-(3-(17-(4-(3-((6,7-Bis(2-methoxyethoxy)quinazolin-4-yl)amino)phenyl)-1H-1,2,3-triazol-1-yl)-3,6,9,12,15-pentaoxaheptadecyl)thioureido)benzenesulfonamide] had a Ki at hCA I of 43300 nM. At hCA II, this molecule had a Ki of 9710 nM. Moreover, on hCA IX, the inhibition constant Ki turned out to be 4930 nM, the “SI I/IX” value is 8.79 and the “SI II/IX” value is on record as 1.97. This molecule also displayed an inhibition constant (Ki) on hCA XII (stopped-flow hydration assay) of 1520 nM. On hCA XII, the “SI I/XII” value turned out to be 28.4 and the “SI II/XII” value is recorded as 6.38.

`COCCOc1cc2ncnc(Nc3cccc(-c4cn(CCOCCOCCOCCNC(=S)Nc5ccc(S(N)(=O)=O)c(C)c5Br)nn4)c3)c2cc1OCCOC` [compound 9, 4-(3-(2-(2-(2-(2-(4-(3-((6,7-Bis(2-methoxyethoxy)quinazolin-4-yl)amino)phenyl)-1H-1,2,3-triazol-1-yl)ethoxy)ethoxy)ethoxy)ethyl)thioureido)-3-bromo-2-methylbenzenesulfonamide]: the Ki at hCA I stood at 4910 nM. At hCA II, the affinity corresponds to a Ki of 531 nM. Also, on hCA IX, affinity was put at a Ki of 1340 nM, the “SI I/IX” value was 3.65 and the “SI II/IX” value came to 0.39. On hCA XII (stopped-flow hydration assay), this molecule gave a Ki of 69.8 nM. Also, on hCA XII, the “SI I/XII” value was determined as 70.3 and the “SI II/XII” value came to 7.61.

`COCCOc1cc2ncnc(Nc3cccc(-c4cn(CCOCCOCCOCCOCCOCCNC(=S)NCc5ccc(S(N)(=O)=O)cc5)nn4)c3)c2cc1OCCOC` [compound 14c, 4-(21-(4-(3-((6,7-Bis(2-methoxyethoxy)quinazoline-4-yl)amino)phenyl)-1H-1,2,3-triazol-1-yl)-3-thioxo-7,10,13,16,19-pentaoxa-2,4-diazahenicosyl)benzenesulfonamide] gave a Ki at hCA I of 4980 nM. The molecule also showed a Ki at hCA II of 1010 nM. Further, at hCA IX, the inhibition constant (Ki) came out at 3730 nM, the “SI I/IX” value is 1.33 and the “SI II/IX” value is recorded as 0.27. The same molecule came in with a Ki at hCA XII (stopped-flow hydration assay) of 665 nM. At hCA XII, the “SI I/XII” value is on record as 7.48 and the “SI II/XII” value came out at 1.52.

For the molecule `COCCOc1cc2ncnc(Nc3cccc(-c4cn(CCOCCOCCOCCOCCOCCNC(=O)NCc5ccc(S(N)(=O)=O)cc5)nn4)c3)c2cc1OCCOC` [compound 12c, 4-(21-(4-(3-((6,7-Bis(2-methoxyethoxy)quinazoline-4-yl)amino)phenyl)-1H-1,2,3-triazol-1-yl)-3-oxo-7,10,13,16,19-pentaoxa-2,4-diazahenicosyl)benzenesulfonamide], the Ki on hCA I worked out at 160 nM. Moreover, affinity at hCA II was put at a Ki of 0.8 nM. Further, on hCA IX, the Ki came to 387 nM, the “SI I/IX” value worked out at 0.41 and the “SI II/IX” value stood at 0.002. The inhibition constant Ki on hCA XII (stopped-flow hydration assay) was 940 nM. On hCA XII, the “SI I/XII” value is on record as 0.17 and the “SI II/XII” value was determined as 0.0008.

In the case of `COCCOc1cc2ncnc(Nc3cccc(-c4cn(CCOCCOCCOCCNC(=O)Nc5ccc(S(N)(=O)=O)cc5)nn4)c3)c2cc1OCCOC` [compound 7b, 4-(3-(2-(2-(2-(2-(4-(3-((6,7-Bis(2-methoxyethoxy)quinazolin-4-yl)amino)phenyl)-1H-1,2,3-triazol-1-yl)ethoxy)ethoxy)ethoxy)ethyl)ureido)benzenesulfonamide], the Ki is 36100 nM on hCA I, 950 nM on hCA II, 1120 nM at hCA IX and 57.4 nM on hCA XII (stopped-flow hydration assay). At hCA IX, the “SI I/IX” value is reported as 32.1. Also, on hCA IX, the “SI II/IX” value is 0.85. On hCA XII, the “SI I/XII” value stood at 628. Besides, at hCA XII, the “SI II/XII” value was 16.6.

As to `COCCOc1cc2ncnc(Nc3cccc(-c4cn(CCOCCOCCOCCNC(=S)NCCc5ccc(S(N)(=O)=O)cc5)nn4)c3)c2cc1OCCOC` [compound 8d, 4-(16-(4-(3-((6,7-Bis(2-methoxyethoxy)quinazolin-4-yl)amino)phenyl)-1H-1,2,3-triazol-1-yl)-4-thioxo-8,11,14-trioxa-3,5-diazahexadecyl)benzenesulfonamide], at hCA I, the affinity corresponds to a Ki of 923 nM. The Ki at hCA II was 106 nM. Moreover, on hCA IX, affinity was put at a Ki of 28 nM, the “SI I/IX” value is listed as 32.6 and the “SI II/IX” value is recorded as 3.73. Also, on hCA XII (stopped-flow hydration assay), the affinity, expressed as Ki, was 6.49 nM. In addition, on hCA XII, the “SI I/XII” value is 142 and the “SI II/XII” value is on record as 16.3.
